Format in all cases: functional
For assay [1], the system named is Staphylococcus aureus. Kind of assay: Antibacterial activity against erythromycin-susceptible Staphylococcus aureus 29213 by broth-microdilution method. To be noted: ATCC29213. An outline of the steps: (§1)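 MIC (µg/ml) by broth microdilution following CLSI standards.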
Assay [2] has as its system Staphylococcus aureus. Kind of assay: Antibacterial activity against MLSB-resistant Staphylococcus aureus 27660 expressing ermA by broth-microdilution method. An outline of the steps:
as §1

The subject of assay [3] is Staphylococcus aureus. Kind of assay: Antibacterial activity against methicillin-resistant Staphylococcus aureus 33591 by broth-microdilution method. An outline of the steps: as §1
A general note: Dilution methods test growth across graded concentrations, often in twofold steps.

The subject of assay [4] is Streptococcus pneumoniae. Kind of assay: Antibacterial activity against erythromycin-susceptible Streptococcus pneumoniae 49619 by broth-microdilution method. In outline:
as §1

Assay [5] deals with Streptococcus pneumoniae. In words: Antibacterial activity against MLSB-resistant Streptococcus pneumoniae 700906 expressing erm by broth-microdilution method. An outline of the steps: as §1
In assay [6] the test system is Streptococcus pneumoniae. In words: Antibacterial activity against efflux-resistant Streptococcus pneumoniae 7701 expressing mefA by broth-microdilution method. An outline of the steps: as §1
Assay [7] relates to Haemophilus influenzae. Kind of assay: Antibacterial activity against ampicillin-resistant Haemophilus influenzae 33929 expressing beta-lactamase by broth-microdilution method. An outline of the steps:
as §1

Assay [8] concerns Streptococcus pyogenes. In words: Antibacterial activity against erythromycin-susceptible Streptococcus pyogenes 19615 by broth-microdilution method. An outline of the steps:
(§2)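 MICs were determined by broth microdilution following CLSI standards and reported in µg/ml.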

For assay [9], the system named is Streptococcus pyogenes. Kind of assay: Antibacterial activity against efflux-resistant Streptococcus pyogenes 1323 expressing mefA by broth-microdilution method. An outline of the steps: as §1
For assay [10], the system named is Streptococcus pyogenes. Kind of assay: Antibacterial activity against MLSB-resistant Streptococcus pyogenes 2912 expressing ermA by broth-microdilution method. In outline: as §1
In assay [11] the test system is Haemophilus influenzae. Kind of assay: Antibacterial activity against ampicillin-susceptible Haemophilus influenzae by broth-microdilution method.
A further assay has as its system Moraxella catarrhalis. Kind of assay: Antibacterial activity against Moraxella catarrhalis by broth-microdilution method. An outline of the steps:
as §2

Structures are written as SMILES. ≈ marks a conversion by molar mass, not a printed value.

As for `CC[C@H]1OC(=O)[C@H](C)[C@H]2OC/C(=N/OCc3ccccc3)CCO[C@](C)(C[C@@H](C)C(=O)[C@H](C)[C@H]3NC(=O)O[C@@]31C)[C@H](O[C@@H]1O[C@H](C)C[C@H](N(C)C)[C@H]1O)[C@H]2C`, the MIC against Staphylococcus aureus [1] was 0.5 µg/mL (≈ 0.646 µM); with Staphylococcus aureus [2], 0.5 µg/mL (≈ 0.646 µM); against Staphylococcus aureus [3], greater than 64 µg/mL; in the assay with Streptococcus pneumoniae [4], no more than 0.06 µg/mL; in the assay with Streptococcus pneumoniae [5], greater than 64 µg/mL; in the assay on Streptococcus pneumoniae [6], 0.125 µg/mL (≈ 0.162 µM). The MIC against Haemophilus influenzae [7] was 16 µg/mL (≈ 20.7 µM); in the assay with Streptococcus pyogenes [8] it was no more than 0.06 µg/mL; against Streptococcus pyogenes [9], 0.25 µg/mL (≈ 0.323 µM); against Streptococcus pyogenes [10], 64 µg/mL (≈ 82.7 µM); in the assay with Haemophilus influenzae [11], 8 µg/mL (≈ 10.3 µM); in the assay on Moraxella catarrhalis, 0.125 µg/mL (≈ 0.162 µM).

As for `CC[C@H]1OC(=O)[C@H](C)[C@H]2OC/C(=N\OCCCCCc3ccccc3)CCO[C@](C)(C[C@@H](C)C(=O)[C@H](C)[C@H]3NC(=O)O[C@@]31C)[C@H](O[C@@H]1O[C@H](C)C[C@H](N(C)C)[C@H]1O)[C@H]2C`, the MIC against Staphylococcus aureus [1] is 0.25 µg/mL (≈ 0.301 µM); with Staphylococcus aureus [2], 0.25 µg/mL (≈ 0.301 µM); in the assay with Staphylococcus aureus [3] it was greater than 64 µg/mL; against Streptococcus pneumoniae [4], no more than 0.06 µg/mL; with Streptococcus pneumoniae [5] it was 8 µg/mL (≈ 9.64 µM); in the assay on Streptococcus pneumoniae [6] it was 0.125 µg/mL (≈ 0.151 µM). Also, the MIC in the assay on Haemophilus influenzae [7] is 4 µg/mL (≈ 4.82 µM); in the assay on Streptococcus pyogenes [8], no more than 0.06 µg/mL; in the assay with Streptococcus pyogenes [9], 0.125 µg/mL (≈ 0.151 µM); in the assay with Streptococcus pyogenes [10], 8 µg/mL (≈ 9.64 µM); with Haemophilus influenzae [11], 4 µg/mL (≈ 4.82 µM); against Moraxella catarrhalis it was 0.25 µg/mL (≈ 0.301 µM).

As for `CC[C@H]1OC(=O)[C@H](C)[C@@H](O[C@H]2C[C@@](C)(OC)[C@@H](O)[C@H](C)O2)[C@H](C)[C@@H](O[C@@H]2O[C@H](C)C[C@H](N(C)C)[C@H]2O)[C@](C)(O)C[C@@H](C)C(=O)[C@H](C)[C@@H](O)[C@]1(C)O` [ERYTHROMYCIN], the MIC against Staphylococcus aureus [1] is 0.5 µg/mL (≈ 0.681 µM); in the assay on Staphylococcus aureus [2] it was greater than 64 µg/mL; in the assay on Staphylococcus aureus [3] it was greater than 64 µg/mL; with Streptococcus pneumoniae [4] it was no more than 0.06 µg/mL; in the assay on Streptococcus pneumoniae [5], greater than 64 µg/mL; against Streptococcus pneumoniae [6] it was 4 µg/mL (≈ 5.45 µM). Moreover, the MIC with Haemophilus influenzae [7] was 4 µg/mL (≈ 5.45 µM); in the assay on Streptococcus pyogenes [8], 0.015 µg/mL (≈ 0.0204 µM); with Streptococcus pyogenes [9], 16 µg/mL (≈ 21.8 µM); against Streptococcus pyogenes [10], greater than 64 µg/mL; with Haemophilus influenzae [11], 4 µg/mL (≈ 5.45 µM); against Moraxella catarrhalis, 0.13 µg/mL (≈ 0.177 µM).

On to `CC[C@H]1OC(=O)[C@H](C)[C@H]2OC/C(=N\Oc3ccc4ccccc4c3)CCO[C@](C)(C[C@@H](C)C(=O)[C@H](C)[C@H]3NC(=O)O[C@@]31C)[C@H](O[C@@H]1O[C@H](C)C[C@H](N(C)C)[C@H]1O)[C@H]2C`, for which the MIC against Staphylococcus aureus [1] is 0.25 µg/mL (≈ 0.309 µM); with Staphylococcus aureus [2], 0.25 µg/mL (≈ 0.309 µM); against Staphylococcus aureus [3], 32 µg/mL (≈ 39.5 µM); against Streptococcus pneumoniae [4], no more than 0.06 µg/mL; with Streptococcus pneumoniae [5], 0.5 µg/mL (≈ 0.617 µM); against Streptococcus pneumoniae [6] it was 0.125 µg/mL (≈ 0.154 µM). For the same compound, the MIC against Haemophilus influenzae [7] is 8 µg/mL (≈ 9.88 µM); in the assay with Streptococcus pyogenes [8], no more than 0.06 µg/mL; with Streptococcus pyogenes [9], 0.125 µg/mL (≈ 0.154 µM); in the assay on Streptococcus pyogenes [10], 2 µg/mL (≈ 2.47 µM); with Haemophilus influenzae [11], 4 µg/mL (≈ 4.94 µM); in the assay with Moraxella catarrhalis it was 0.25 µg/mL (≈ 0.309 µM).

On to `CC[C@H]1OC(=O)[C@H](C)[C@H]2OC/C(=N\Oc3ccccc3-c3ccccc3)CCO[C@](C)(C[C@@H](C)C(=O)[C@H](C)[C@H]3NC(=O)O[C@@]31C)[C@H](O[C@@H]1O[C@H](C)C[C@H](N(C)C)[C@H]1O)[C@H]2C`, for which the MIC against Staphylococcus aureus [1] was 0.5 µg/mL (≈ 0.598 µM); in the assay with Staphylococcus aureus [2], 0.5 µg/mL (≈ 0.598 µM); in the assay on Staphylococcus aureus [3], 16 µg/mL (≈ 19.1 µM); in the assay with Streptococcus pneumoniae [4], no more than 0.06 µg/mL; in the assay with Streptococcus pneumoniae [5], 16 µg/mL (≈ 19.1 µM); with Streptococcus pneumoniae [6], 0.5 µg/mL (≈ 0.598 µM). Moreover, the MIC was 8 µg/mL (≈ 9.57 µM) against Haemophilus influenzae [7]; no more than 0.06 µg/mL with Streptococcus pyogenes [8]; 0.5 µg/mL (≈ 0.598 µM) in the assay on Streptococcus pyogenes [9]; 16 µg/mL (≈ 19.1 µM) against Streptococcus pyogenes [10]; 8 µg/mL (≈ 9.57 µM) in the assay on Haemophilus influenzae [11]; 0.5 µg/mL (≈ 0.598 µM) in the assay with Moraxella catarrhalis.

(Values after ChEMBL document CHEMBL1141699, “Design, synthesis, and antibacterial activities of novel 3,6-bicyclolide oximes: length optimization and zero carbon linker oximes” (2008).)
